Where “and” joins values, the source holds several entries; their conditions need not be identical. Identical values can stand only once.
Columns and labels:
[1] = Cytotoxicity against human MCF10A cells after 2 days; type: cell-based, MCF-10A
In short: (§1)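 Cells seeded at 2-4 × 10^4 per well in medium with 10% FBS and incubated overnight at 37 °C, 5% CO2. Graded compound concentrations added on day 2. CCK-8 reagent added on day 4 for a further 4 h, absorbance read at 450 nm. IC50 from a four-parameter logistic fit; mean ± S.D. of three experiments run in triplicate.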

T47D = test: Cytotoxicity against human T47D cells after 2 days; type: functional, cell-based; in short: as §1
DU-145 = test: Cytotoxicity against human DU145 cells after 2 days; type: functional, cell-based; in short: as §1
[2] = Cytotoxicity against human HCT15 cells after 2 days; type: functional, cell-based, HCT-15; in short: as §1
HeLa [3] = test: Cell cycle arrest in human HeLa cells assessed as accumulation at G0/G1 phase phase at 5 uM after 24 hrs using ethidium bromide staining by flow cytometry analysis relative to control; type: functional; conditions: in the assay text read “propidium iodide staining” for “ethidium bromide staining”
In short: (§2)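 HeLa cells exposed to graded compound concentrations for 24 h, harvested by centrifugation, PBS-washed twice, fixed overnight on ice in 70% ethanol. Stained with 10 μg/mL propidium iodide plus 0.5 mg/mL RNase and 0.1% Triton X-100 in PBS, 30 min at 37 °C in the dark. Flow cytometry gates: sub-G0/G1, G0/G1, S, G2/M.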

HeLa [4] = test: Cell cycle arrest in human HeLa cells assessed as accumulation at S phase phase at 5 uM after 24 hrs using ethidium bromide staining by flow cytometry analysis relative to control; type: functional; conditions: in the assay text read “propidium iodide staining” for “ethidium bromide staining”; in short: as §2
HeLa [5] = test: Cell cycle arrest in human HeLa cells assessed as accumulation at G2/M phase phase at 5 uM after 24 hrs using ethidium bromide staining by flow cytometry analysis relative to control; type: functional; conditions: in the assay text read “propidium iodide staining” for “ethidium bromide staining”; in short: as §2
HeLa [6] = test: Cell cycle arrest in human HeLa cells assessed as accumulation at sub-G0/G1 phase at 10 uM after 24 hrs using ethidium bromide staining by flow cytometry analysis relative to control; type: functional; conditions: in the assay text read “propidium iodide staining” for “ethidium bromide staining”; in short: as §2
HeLa [7] = test: Cell cycle arrest in human HeLa cells assessed as accumulation at G0/G1 phase phase at 10 uM after 24 hrs using ethidium bromide staining by flow cytometry analysis relative to control; type: functional; conditions: in the assay text read “propidium iodide staining” for “ethidium bromide staining”; in short: as §2
HeLa [8] = test: Cell cycle arrest in human HeLa cells assessed as accumulation at S phase phase at 10 uM after 24 hrs using ethidium bromide staining by flow cytometry analysis relative to control; type: functional; conditions: in the assay text read “propidium iodide staining” for “ethidium bromide staining”; in short: as §2
HeLa [9] = test: Cell cycle arrest in human HeLa cells assessed as accumulation at G2/M phase phase at 10 uM after 24 hrs using ethidium bromide staining by flow cytometry analysis relative to control; type: functional; conditions: in the assay text read “propidium iodide staining” for “ethidium bromide staining”; in short: as §2
HeLa [10] = test: Cell cycle arrest in human HeLa cells assessed as accumulation at sub-G0/G1 phase at 25 uM after 24 hrs using […] by flow cytometry analysis relative to control; type: functional; in short: as §2
HeLa [11] = test: Cell cycle arrest in human HeLa cells assessed as accumulation at G0/G1 phase phase at 25 uM after 24 hrs using […] by flow cytometry analysis relative to control; type: functional; in short: as §2
HeLa [12] = test: Cell cycle arrest in human HeLa cells assessed as accumulation at S phase phase at 25 uM after 24 hrs using […] by flow cytometry analysis relative to control; type: functional; in short: as §2
HeLa [13] = test: Cell cycle arrest in human HeLa cells assessed as accumulation at G2/M phase phase at 25 uM after 24 hrs using […] by flow cytometry analysis relative to control; type: functional; in short: as §2
HeLa [14] = test: Cell cycle arrest in human HeLa cells assessed as accumulation at sub-G0/G1 phase at 50 uM after 24 hrs using […] by flow cytometry analysis relative to control; type: functional; in short: as §2
HeLa [15] = test: Cell cycle arrest in human HeLa cells assessed as accumulation at G0/G1 phase phase at 50 uM after 24 hrs using […] by flow cytometry analysis relative to control; type: functional; in short: as §2
HeLa [16] = test: Cell cycle arrest in human HeLa cells assessed as accumulation at S phase phase at 50 uM after 24 hrs using […] by flow cytometry analysis relative to control; type: functional; in short: as §2
HeLa [17] = test: Cell cycle arrest in human HeLa cells assessed as accumulation at G2/M phase phase at 50 uM after 24 hrs using […] by flow cytometry analysis relative to control; type: functional; in short: as §2
[18] = biological target: DNA topoisomerase 2-alpha (Homo sapiens) (UniProt P11388); test: Inhibition of human DNA topoisomerase-2a-mediated relaxation of supercoiled DNA pBR322 at 100 uM after 4 hrs using ethidium bromide staining by agarose gel electrophoresis analysis
DNA topoisomerase 2-alpha (Homo sapiens), sequence (P11388 whole entry): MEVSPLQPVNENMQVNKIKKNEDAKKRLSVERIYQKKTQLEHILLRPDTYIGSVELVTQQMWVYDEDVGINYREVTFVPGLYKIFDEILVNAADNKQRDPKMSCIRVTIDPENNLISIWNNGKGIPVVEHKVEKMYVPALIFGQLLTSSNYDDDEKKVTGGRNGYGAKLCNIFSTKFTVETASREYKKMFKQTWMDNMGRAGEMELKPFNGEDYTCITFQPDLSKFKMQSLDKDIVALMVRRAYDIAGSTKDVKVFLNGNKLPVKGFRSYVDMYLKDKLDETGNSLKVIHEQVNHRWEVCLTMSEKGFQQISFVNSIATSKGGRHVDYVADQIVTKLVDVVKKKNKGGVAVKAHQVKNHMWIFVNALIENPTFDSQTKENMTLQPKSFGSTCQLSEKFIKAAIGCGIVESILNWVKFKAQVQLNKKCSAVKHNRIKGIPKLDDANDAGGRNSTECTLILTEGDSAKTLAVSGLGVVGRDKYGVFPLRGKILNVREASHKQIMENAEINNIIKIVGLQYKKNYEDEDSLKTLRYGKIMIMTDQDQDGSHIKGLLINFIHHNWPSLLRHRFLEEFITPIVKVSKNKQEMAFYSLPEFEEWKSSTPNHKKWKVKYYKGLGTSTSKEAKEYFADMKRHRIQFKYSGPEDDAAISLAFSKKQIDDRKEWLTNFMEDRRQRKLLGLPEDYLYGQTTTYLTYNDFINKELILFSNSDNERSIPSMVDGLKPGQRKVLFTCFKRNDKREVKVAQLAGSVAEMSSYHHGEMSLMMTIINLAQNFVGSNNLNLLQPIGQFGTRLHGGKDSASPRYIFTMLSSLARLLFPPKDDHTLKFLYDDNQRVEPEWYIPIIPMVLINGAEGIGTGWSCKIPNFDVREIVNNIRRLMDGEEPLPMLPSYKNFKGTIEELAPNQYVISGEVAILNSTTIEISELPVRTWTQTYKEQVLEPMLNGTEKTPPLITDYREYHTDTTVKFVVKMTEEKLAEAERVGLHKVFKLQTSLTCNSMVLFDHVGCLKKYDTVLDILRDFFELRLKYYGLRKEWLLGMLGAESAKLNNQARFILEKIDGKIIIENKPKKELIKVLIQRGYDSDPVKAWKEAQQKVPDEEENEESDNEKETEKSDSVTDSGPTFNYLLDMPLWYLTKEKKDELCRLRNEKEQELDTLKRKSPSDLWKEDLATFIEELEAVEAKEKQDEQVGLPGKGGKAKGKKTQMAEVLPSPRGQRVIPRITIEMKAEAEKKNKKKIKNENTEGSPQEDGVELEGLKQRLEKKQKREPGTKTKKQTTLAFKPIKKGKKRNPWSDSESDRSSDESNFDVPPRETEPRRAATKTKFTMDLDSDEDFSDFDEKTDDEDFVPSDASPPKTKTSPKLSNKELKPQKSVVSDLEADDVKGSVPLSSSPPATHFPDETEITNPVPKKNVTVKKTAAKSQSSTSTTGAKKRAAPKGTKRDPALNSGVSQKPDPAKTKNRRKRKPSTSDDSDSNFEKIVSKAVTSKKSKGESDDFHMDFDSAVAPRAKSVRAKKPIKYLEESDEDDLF
In short: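 Supercoiled pBR322 (200 ng) incubated with human topo IIα (1 unit) ± compound for 30 min at 30 °C. Buffer: 10 mM Tris-HCl pH 7.9, 50 mM NaCl, 50 mM KCl, 5 mM MgCl2, 1 mM EDTA, 1 mM ATP, BSA. Stopped with EDTA. 1% agarose gel run at 25 V for 4 h in TAE, ethidium bromide stain, supercoiled DNA quantified by UV imaging.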

[19] = biological target: T1, DNA topoisomerase 1 (Homo sapiens) (UniProt P11387); test: Inhibition of recombinant human DNA topoisomerase-1-mediated relaxation of supercoiled DNA pBR322 at 100 uM after 7 hrs using ethidium bromide staining by agarose gel electrophoresis analysis
T1 sequence (whole entry): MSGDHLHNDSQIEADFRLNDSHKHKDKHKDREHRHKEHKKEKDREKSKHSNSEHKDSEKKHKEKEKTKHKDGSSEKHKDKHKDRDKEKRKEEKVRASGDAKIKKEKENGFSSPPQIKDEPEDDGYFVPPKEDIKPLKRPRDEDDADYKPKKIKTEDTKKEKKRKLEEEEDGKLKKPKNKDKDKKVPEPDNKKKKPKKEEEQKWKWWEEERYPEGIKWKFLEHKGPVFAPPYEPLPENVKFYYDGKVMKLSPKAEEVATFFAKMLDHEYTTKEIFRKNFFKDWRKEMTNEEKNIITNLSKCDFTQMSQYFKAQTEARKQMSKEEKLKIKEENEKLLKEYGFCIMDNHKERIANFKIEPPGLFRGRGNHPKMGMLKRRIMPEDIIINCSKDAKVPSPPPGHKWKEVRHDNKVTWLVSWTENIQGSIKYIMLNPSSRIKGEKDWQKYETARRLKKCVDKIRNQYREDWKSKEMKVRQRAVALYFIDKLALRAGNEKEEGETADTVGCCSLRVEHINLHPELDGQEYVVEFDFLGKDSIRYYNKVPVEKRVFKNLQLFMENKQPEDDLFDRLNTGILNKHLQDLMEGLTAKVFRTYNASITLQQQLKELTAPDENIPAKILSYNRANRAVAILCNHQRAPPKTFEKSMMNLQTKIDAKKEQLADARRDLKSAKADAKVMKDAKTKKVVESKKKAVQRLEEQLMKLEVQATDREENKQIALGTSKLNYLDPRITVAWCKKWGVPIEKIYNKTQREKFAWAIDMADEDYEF
In short: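 pBR322 (100 ng) incubated with recombinant human topo I (0.4 units) ± compound for 30 min at 37 °C. Buffer: 10 mM Tris-HCl pH 7.9, 150 mM NaCl, 0.1% BSA, 1 mM spermidine, 5% glycerol. Quenched with sarcosyl stop solution. 1% agarose gel run at 15 V for 7 h in TAE, ethidium bromide stain, supercoiled DNA quantified under UV.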

Row | Structure (SMILES) | IC50 ([1]; mcf-10a) [µM] | IC50 (T47D; t47d) [µM] | IC50 ([2]; Homo sapiens, HCT-15, 48 h) [µM] | IC50 (T47D; Homo sapiens, T47D, 48 h) [µM] | IC50 (DU-145; Homo sapiens, DU-145, 48 h) [µM] | IC50 ([2]; hct-15) [µM] | IC50 ([1]; Homo sapiens, MCF-10A, 48 h) [µM] | other results
1 | Cc1ccc2c(N3CCN(C)CC3)nc(-c3cccs3)cc2c1 | 14.9 | 18.4 | 3.19 | – | – | – | – | IC50 (DU-145; du-145): 40 µM
2 | Cc1ccc2c(N3CCOCC3)nc(-c3cccs3)cc2c1 [listing 1 of 2 here] | > 50 | – | 7.58 | 6.76 | > 50 | – | – | –
3 | Cc1ccc2cc(-c3cccs3)nc(N3CCOCC3)c2c1 [listing 1 of 2 here] | 49.1 | 7.63 | – | – | – | 9.52 | – | IC50 (DU-145; du-145): 48.3 µM
4 | CCN1CCN(c2nc(-c3cccs3)cc3ccc(C)cc23)CC1 [listing 1 of 2 here] | 43.1 | 4.15 | – | – | 29.4 | 3.63 | – | –
5 | c1csc(-c2cc3ccccc3c(N3CCCCC3)n2)c1 | – | 7.26 | – | – | – | 1.04 | – | –
6 | CCN1CCN(c2nc(-c3cccs3)cc3ccc(C)cc23)CC1 [listing 2 of 2 here] | – | – | – | 2.84 | – | 7.71 | 42.9 | IC50 (DU-145; du-145): 31.1 µM
7 | Cc1ccc2cc(-c3cccs3)nc(N3CCOCC3)c2c1 [listing 2 of 2 here] | – | – | 7.58 | 6.38 | 47.3 | – | 35.6 | –
8 | Cc1ccc2cc(-c3cccs3)nc(N3CCCCC3)c2c1 | – | 7.38 | – | – | > 50 | 3.74 | > 50 | –
9 | Cc1ccc2c(N3CCOCC3)nc(-c3cccs3)cc2c1 [listing 2 of 2 here] | – | 7.88 | – | – | – | 7.79 | 48.7 | –
10 | Cc1ccc2c(N3CCNCC3)nc(-c3cccs3)cc2c1 | – | 8.74 | – | – | 8.31 | 1.31 | 7.25 | Activity (HeLa [3]): 62.69%; Activity (HeLa [4]): 11.25%; Activity (HeLa [5]): 11.58%; Activity (HeLa [6]): 92.31%; Activity (HeLa [7]): 3.24%; Activity (HeLa [8]): 0.64%; Activity (HeLa [9]): 0.23%; Activity (HeLa [10]): 96%; Activity (HeLa [11]): 1.89%; Activity (HeLa [12]): 0.5%; Activity (HeLa [13]): 0.22%; Activity (HeLa [14]): 97.06%; Activity (HeLa [15]): 1.4%; Activity (HeLa [16]): 0.35%; Activity (HeLa [17]): 0.04%
11 | CN1CCN(c2nc(-c3cccs3)cc3ccccc23)CC1 | 18.1 | – | – | 15.4 | 40.2 | 2.44 | – | –
12 | CC[C@@]1(O)C(=O)OCc2c1cc1n(c2=O)Cc2cc3ccccc3nc2-1 [CAMPTOTHECIN] | – | – | 10.1 | 0.28 | 4.01 | – | 0.27 | –
13 | c1csc(-c2cc3ccccc3c(N3CCOCC3)n2)c1 | – | 24.4 | – | – | – | 21.3 | > 50 | IC50 (DU-145; du-145): > 50 µM
14 | Cc1ccc2cc(-c3cccs3)nc(N3CCCN(C)CC3)c2c1 | – | – | 1.5 | 1.32 | 14.7 | – | 20.6 | inhibition [18]: 8%; inhibition [19]: 18.3%
15 | Cc1cccc2c(N=[N+]=[N-])nc(-c3cccs3)cc12 | – | – | > 50 | > 50 | > 50 | – | > 50 | inhibition [18]: 4.8%; inhibition [19]: 2.1%
16 | CCN1CCN(c2nc(-c3cccs3)cc3ccccc23)CC1 | – | – | – | – | – | – | – | inhibition [18]: 3.2% and 9.1%; inhibition [19]: 2.6% and 15%
